Publication PMC3355778 (Frontiers in plant science, 2011)

How the values were obtained:
Type in all cases: biochemical
CPK16 = biological target: T1, CPK16 (Arabidopsis thaliana, UniProt Q7XJR9); test: Standard filter-based kinetic assay for kinase activity, CPK16
T1 sequence (Q7XJR9 1-571): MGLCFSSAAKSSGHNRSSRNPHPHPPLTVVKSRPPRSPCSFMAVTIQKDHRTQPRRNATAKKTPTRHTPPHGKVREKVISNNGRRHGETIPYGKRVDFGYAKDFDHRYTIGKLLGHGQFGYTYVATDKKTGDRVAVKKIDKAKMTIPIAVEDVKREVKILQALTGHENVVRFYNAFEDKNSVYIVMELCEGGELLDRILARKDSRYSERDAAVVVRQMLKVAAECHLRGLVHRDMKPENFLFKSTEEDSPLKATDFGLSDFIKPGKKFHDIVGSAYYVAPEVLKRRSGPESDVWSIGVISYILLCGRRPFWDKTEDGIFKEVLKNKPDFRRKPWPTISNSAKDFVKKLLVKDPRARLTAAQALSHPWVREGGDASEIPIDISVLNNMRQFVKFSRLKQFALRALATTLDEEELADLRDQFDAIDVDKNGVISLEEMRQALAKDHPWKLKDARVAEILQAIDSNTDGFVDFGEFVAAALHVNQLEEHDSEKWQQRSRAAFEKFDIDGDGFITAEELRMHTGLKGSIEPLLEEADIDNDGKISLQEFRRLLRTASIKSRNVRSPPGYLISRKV

CPK34 = CPK34 (Arabidopsis thaliana, UniProt Q3E9C0); test: Standard filter-based kinetic assay for kinase activity, CPK34
Chain of CPK34 (Q3E9C0 whole entry, the tested form may be a part): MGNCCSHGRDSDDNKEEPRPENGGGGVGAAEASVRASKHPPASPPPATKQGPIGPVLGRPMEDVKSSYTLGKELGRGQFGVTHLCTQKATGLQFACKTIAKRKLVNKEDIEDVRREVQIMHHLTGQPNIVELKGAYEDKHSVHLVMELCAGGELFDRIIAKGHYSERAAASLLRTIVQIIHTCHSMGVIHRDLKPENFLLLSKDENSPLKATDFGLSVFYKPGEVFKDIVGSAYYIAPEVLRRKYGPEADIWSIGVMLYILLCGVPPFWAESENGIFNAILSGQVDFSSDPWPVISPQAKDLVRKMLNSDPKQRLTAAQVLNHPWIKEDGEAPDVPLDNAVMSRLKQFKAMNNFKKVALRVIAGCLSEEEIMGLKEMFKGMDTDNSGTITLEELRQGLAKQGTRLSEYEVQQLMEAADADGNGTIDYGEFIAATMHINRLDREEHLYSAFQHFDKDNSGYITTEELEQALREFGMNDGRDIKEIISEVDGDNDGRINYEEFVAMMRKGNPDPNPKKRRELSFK
Procedure, shortened: (§1)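 Recombinant Arabidopsis CPK, GST-N/6xHis-C fusion, affinity-purified. Reactions used 1 ng/µL kinase and 0.1 mg/mL BSA in Ca²⁺/EGTA-buffered kinase buffer (1.1 mM CaCl₂, 1 mM EGTA). Peptide substrate was 0–200 µM. Started with 50 µM ATP plus 0.375 µCi [γ-³³P]ATP, 12 min at RT. Aliquots went onto P81 paper, were washed in 75 mM phosphoric acid, and counted by scintillation. kcat is in nmol P/min/mg enzyme; KM by Lineweaver–Burk.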

CPK1 = biological target: T2, CPK1 (Arabidopsis thaliana, UniProt Q06850); test: Standard filter-based kinetic assay for kinase activity, CPK1
T2 sequence (Q06850 1-610): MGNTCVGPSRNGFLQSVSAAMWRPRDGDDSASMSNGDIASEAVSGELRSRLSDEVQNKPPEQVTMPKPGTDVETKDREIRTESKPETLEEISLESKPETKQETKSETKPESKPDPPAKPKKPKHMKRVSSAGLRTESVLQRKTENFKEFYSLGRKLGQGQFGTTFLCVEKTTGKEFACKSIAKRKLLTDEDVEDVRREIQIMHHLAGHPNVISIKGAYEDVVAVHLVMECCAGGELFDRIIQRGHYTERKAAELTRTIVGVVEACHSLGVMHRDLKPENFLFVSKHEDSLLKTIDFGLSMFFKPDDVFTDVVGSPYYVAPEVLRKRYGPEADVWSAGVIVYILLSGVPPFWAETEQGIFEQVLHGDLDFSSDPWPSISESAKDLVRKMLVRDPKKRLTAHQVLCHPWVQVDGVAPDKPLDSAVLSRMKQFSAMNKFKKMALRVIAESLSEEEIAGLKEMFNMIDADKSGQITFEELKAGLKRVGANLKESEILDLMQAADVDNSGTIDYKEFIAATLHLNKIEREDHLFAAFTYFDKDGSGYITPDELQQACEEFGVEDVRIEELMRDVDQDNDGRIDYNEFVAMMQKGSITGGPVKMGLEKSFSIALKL
Procedure, shortened: as §1

CPK10 = biological target: T3, CPK10 (Arabidopsis thaliana, UniProt Q9M9V8); test: Standard filter-based kinetic assay for kinase activity, CPK10
T3 sequence (Q9M9V8 1-545): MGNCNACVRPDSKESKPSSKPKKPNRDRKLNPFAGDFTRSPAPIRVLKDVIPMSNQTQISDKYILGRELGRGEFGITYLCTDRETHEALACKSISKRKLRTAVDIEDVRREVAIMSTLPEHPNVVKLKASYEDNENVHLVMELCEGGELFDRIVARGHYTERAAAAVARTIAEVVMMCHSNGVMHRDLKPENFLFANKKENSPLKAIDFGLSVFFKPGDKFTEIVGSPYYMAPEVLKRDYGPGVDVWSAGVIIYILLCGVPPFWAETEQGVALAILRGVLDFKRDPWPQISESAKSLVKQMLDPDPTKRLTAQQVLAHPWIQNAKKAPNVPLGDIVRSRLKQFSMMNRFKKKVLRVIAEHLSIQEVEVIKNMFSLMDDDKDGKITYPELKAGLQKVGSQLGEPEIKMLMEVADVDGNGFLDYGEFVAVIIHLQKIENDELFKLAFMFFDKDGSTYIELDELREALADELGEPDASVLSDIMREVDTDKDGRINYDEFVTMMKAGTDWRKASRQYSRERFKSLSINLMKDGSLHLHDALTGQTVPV
Procedure, shortened: as §1

[1] = Table 4, independent reaction 1 (first value in cell)
[2] = Table 4, independent reaction 2 (second value in cell)
[3] = Table 5, independent reaction 1 (first value in cell)
[4] = Table 5, independent reaction 2 (second value in cell)

Substance	Kcat, CPK16 (CPK16; [1])	Kcat, CPK16 (CPK16; [2])	Kcat, CPK34 (CPK34; [1])	Kcat, CPK34 (CPK34; [2])	kcat, CPK1 (CPK1; [3])	kcat, CPK1 (CPK1; [4])	kcat, CPK10 (CPK10; [3])	kcat, CPK10 (CPK10; [4])	Kcat, CPK34 (CPK34; [3])	Kcat, CPK34 (CPK34; [4])
VKIISRIF[S]QRSFRR [jfh-515]	5114 nmol phosphate incorporated/min/mg CPK	4854 nmol phosphate incorporated/min/mg CPK	223 nmol phosphate incorporated/min/mg CPK	231 nmol phosphate incorporated/min/mg CPK						
PLARTLSVAGLPGKK [ach-393, Syntide-2, reference compound]					362 nmol phosphate incorporated/min/mg enzyme	482 nmol phosphate incorporated/min/mg enzyme	252 nmol phosphate incorporated/min/mg enzyme	217 nmol phosphate incorporated/min/mg enzyme	155 nmol phosphate incorporated/min/mg enzyme	225 nmol phosphate incorporated/min/mg enzyme
KRFSFKKSFKLSGFSFKK [ach-400, reference compound]	1795 nmol phosphate incorporated/min/mg CPK	1429 nmol phosphate incorporated/min/mg CPK	398 nmol phosphate incorporated/min/mg CPK	541 nmol phosphate incorporated/min/mg CPK						
aDFLKRLLSaGMNPN [jfh-597]					5790 nmol phosphate incorporated/min/mg enzyme	5900 nmol phosphate incorporated/min/mg enzyme	1264 nmol phosphate incorporated/min/mg enzyme	1639 nmol phosphate incorporated/min/mg enzyme	475 nmol phosphate incorporated/min/mg enzyme	614 nmol phosphate incorporated/min/mg enzyme
RYRRMERTSSMPRAS [jfh-097]	3734 nmol phosphate incorporated/min/mg CPK	2677 nmol phosphate incorporated/min/mg CPK	502 nmol phosphate incorporated/min/mg CPK	718 nmol phosphate incorporated/min/mg CPK						
